ChEMBL document CHEMBL5055637, “Novel C-3-(N-alkyl-aryl)-aminomethyl rifamycin SV derivatives exhibit activity against rifampicin-resistant Mycobacterium tuberculosis RpoBS522L strain and display a different binding mode at the RNAP β-subunit site compared to rifampicin” (2021)
≈ marks a conversion by molar mass, not a printed value.

Tests used:
[1] = system: Mycobacterium tuberculosis; experiment: Antitubercular activity against wild type Mycobacterium tuberculosis H37Rv ATCC 25618 assessed as bacterial growth inhibition measured after 5 days by serial dilution method; type: functional; conditions: H37Rv ATCC 25618, 120 h, time 5 day
Method in brief: (§1)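 Strains grown in Middlebrook 7H9 with OADC supplement and 0.05% w/v Tween 80. Compounds tested as 10-point 2-fold serial dilutions. Growth read as OD590 after 5 days in 7H9-OADC-Tw. Levenberg-Marquardt curve fitting gave MIC90, the concentration inhibiting growth by 90% relative to controls. Run in triplicate.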

[2] = system: Mycobacterium tuberculosis; experiment: Antitubercular activity against wild type Mycobacterium tuberculosis HN878 assessed as bacterial growth inhibition measured after 5 days by serial dilution method; type: functional; conditions: HN878, 120 h, time 5 day; method in brief: as §1

CO[C@H]1/C=C/O[C@@]2(C)Oc3c(C)c(O)c4c(O)c(c(CN5CCN(CCO)CC5)c(O)c4c3C2=O)NC(=O)/C(C)=C\C=C\[C@H](C)[C@H](O)[C@@H](C)[C@@H](O)[C@@H](C)[C@H](OC(C)=O)[C@@H]1C
MIC90 [1]: 0.034 µM (≈ 0.0286 µg/mL) | MIC90 [2]: 0.07 µM (≈ 0.0588 µg/mL)

CO[C@H]1/C=C/O[C@@]2(C)Oc3c(C)c(O)c4c(O)c(c(CNCc5ccc(S(C)(=O)=O)cc5)c(O)c4c3C2=O)NC(=O)/C(C)=C\C=C\[C@H](C)[C@H](O)[C@@H](C)[C@@H](O)[C@@H](C)[C@H](OC(C)=O)[C@@H]1C
MIC90 [1]: 0.039 µM (≈ 0.0349 µg/mL) | MIC90 [2]: 0.096 µM (≈ 0.0859 µg/mL)

CO[C@H]1/C=C/O[C@@]2(C)Oc3c(C)c(O)c4c(O)c(c(CNCc5ccncc5)c(O)c4c3C2=O)NC(=O)/C(C)=C\C=C\[C@H](C)[C@H](O)[C@@H](C)[C@@H](O)[C@@H](C)[C@H](OC(C)=O)[C@@H]1C
MIC90 [1]: 0.075 µM (≈ 0.0613 µg/mL) | MIC90 [2]: 0.31 µM (≈ 0.254 µg/mL)

CO[C@H]1/C=C/O[C@@]2(C)Oc3c(C)c(O)c4c(O)c(c(CNCc5ccccc5)c(O)c4c3C2=O)NC(=O)/C(C)=C\C=C\[C@H](C)[C@H](O)[C@@H](C)[C@@H](O)[C@@H](C)[C@H](OC(C)=O)[C@@H]1C
MIC90 [1]: 0.097 µM (≈ 0.0792 µg/mL)

CO[C@H]1/C=C/O[C@@]2(C)Oc3c(C)c(O)c4c(O)c(c(CNCc5cccs5)c(O)c4c3C2=O)NC(=O)/C(C)=C\C=C\[C@H](C)[C@H](O)[C@@H](C)[C@@H](O)[C@@H](C)[C@H](OC(C)=O)[C@@H]1C
MIC90 [1]: 0.082 µM (≈ 0.0675 µg/mL) | MIC90 [2]: 0.2 µM (≈ 0.165 µg/mL)

CO[C@H]1/C=C/O[C@@]2(C)Oc3c(C)c(O)c4c(O)c(c(CNCc5ccco5)c(O)c4c3C2=O)NC(=O)/C(C)=C\C=C\[C@H](C)[C@H](O)[C@@H](C)[C@@H](O)[C@@H](C)[C@H](OC(C)=O)[C@@H]1C
MIC90 [1]: 0.09 µM (≈ 0.0726 µg/mL) | MIC90 [2]: 0.45 µM (≈ 0.363 µg/mL)

COC(=O)c1ccc(CNCc2c3c(O)c4c(O)c(C)c5c(c4c2O)C(=O)[C@@](C)(O/C=C/[C@H](OC)[C@@H](C)[C@@H](OC(C)=O)[C@H](C)[C@H](O)[C@H](C)[C@@H](O)[C@@H](C)/C=C/C=C(/C)C(=O)N3)O5)cc1
MIC90 [1]: 0.12 µM (≈ 0.105 µg/mL) | MIC90 [2]: 0.53 µM (≈ 0.464 µg/mL)

CO[C@H]1/C=C/O[C@@]2(C)Oc3c(C)c(O)c4c(O)c(c(CNCCc5c[nH]c6ccccc56)c(O)c4c3C2=O)NC(=O)/C(C)=C\C=C\[C@H](C)[C@H](O)[C@@H](C)[C@@H](O)[C@@H](C)[C@H](OC(C)=O)[C@@H]1C
MIC90 [1]: 0.039 µM (≈ 0.0339 µg/mL) | MIC90 [2]: 0.39 µM (≈ 0.339 µg/mL)

CO[C@H]1/C=C/O[C@@]2(C)Oc3c(C)c(O)c4c(O)c(c(CNCCc5ccc(O)cc5)c(O)c4c3C2=O)NC(=O)/C(C)=C\C=C\[C@H](C)[C@H](O)[C@@H](C)[C@@H](O)[C@@H](C)[C@H](OC(C)=O)[C@@H]1C
MIC90 [1]: 0.066 µM (≈ 0.0559 µg/mL) | MIC90 [2]: 0.22 µM (≈ 0.186 µg/mL)

NNC(=O)c1ccncc1 [ISONIAZID]
MIC90 [1]: 0.28 µM (≈ 0.0384 µg/mL) | MIC90 [2]: 0.29 µM (≈ 0.0398 µg/mL)

CO[C@H]1/C=C/O[C@@]2(C)Oc3c(C)c(O)c4c(O)c(c(/C=N/N5CCN(C)CC5)c(O)c4c3C2=O)NC(=O)/C(C)=C\C=C\[C@H](C)[C@H](O)[C@@H](C)[C@@H](O)[C@@H](C)[C@H](OC(C)=O)[C@@H]1C [RIFAMPIN]
MIC90 [1]: 0.0045 µM (≈ 0.0037 µg/mL) | MIC90 [2]: 0.02 µM (≈ 0.0165 µg/mL)
